This is an account of results in ChEMBL document CHEMBL1147446, “Antagonists of human CCR5 receptor containing 4-(pyrazolyl)piperidine side chains. Part 3: SAR studies on the benzylpyrazole segment” (Bioorg Med Chem Lett, 2004).

The nature of data set [1]: in vivo. The settings on record: rat, plasma.
Data set [2] relates to HeLa. The experiment in a line: Antiviral activities in a cell culture HIV-1 infectivity inhibition assay using HeLa cells plus 50% normal human serum. It counts as functional.
Data set [3] addresses C-C chemokine receptor type 5 (Homo sapiens, UniProt P51681). Kind of data set: Inhibitory concentration for displacement of [125I]-MIP-1 alpha from recombinant human CC chemokine receptor 5 (CCR5) expressed in CHO cell. It counts as cell-based. An outline of the steps: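 Competitive binding to CCR5 on CHO cell membranes, read as displacement of [125I]-labeled MIP-1α. IC50 values are means of triplicate determinations. Standard errors were normally <15% within an assay. Assay-to-assay variation was within ±2-fold, judged from a standard compound.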
(In general: Displacement assays read how much labelled ligand stays bound in the presence of the test substance.)

Data set [4] can be described thus: in vivo. To be noted: rat.
Data set [5] can be described thus: in vivo. To be noted: rat. The source holds these as a separate data set.
For data set [6], the system named is HeLa. Kind of data set: Antiviral activities in a cell culture HIV-1 infectivity inhibition assay using HeLa cells. It counts as functional. The settings on record: Homo sapiens.

Molecules are shown by their SMILES.

Sequence of C-C chemokine receptor type 5 (P51681 whole entry): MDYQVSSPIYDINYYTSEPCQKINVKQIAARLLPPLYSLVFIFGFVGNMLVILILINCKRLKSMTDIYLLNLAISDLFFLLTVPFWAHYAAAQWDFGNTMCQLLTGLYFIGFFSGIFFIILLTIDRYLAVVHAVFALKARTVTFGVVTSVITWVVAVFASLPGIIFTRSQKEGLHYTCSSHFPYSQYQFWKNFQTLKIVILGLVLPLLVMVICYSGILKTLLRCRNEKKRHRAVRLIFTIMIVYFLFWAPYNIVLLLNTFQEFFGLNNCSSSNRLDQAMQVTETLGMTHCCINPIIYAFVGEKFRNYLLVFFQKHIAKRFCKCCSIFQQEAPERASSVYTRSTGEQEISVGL

Consider `CCCCOc1ccc(Cc2cc(C3CCN(C[C@H]4CN([C@@H](C(=O)O)[C@@H](C)CC)C[C@@H]4c4cccc(F)c4)CC3)n(CC)n2)cc1`, for which, in the data set “in vivo [1]”, the clearance was found to be 4.8 mL/min/kg. Also, the results for the 90% effect concentration (IC90) in the data set on HeLa [2] and with HeLa [6] were 11 nM and 0.4 nM, respectively. In data set [3], the concentration for half-maximal inhibition (IC50) is 1 nM. Moreover, in “in vivo [4]”, the bioavailability turned out to be 22%. In addition, the half-life in the data set “in vivo [5]” is 1.2 h.

`CCn1nc(Cc2ccc(F)cc2)cc1C1CCN(C[C@H]2CN([C@@H](C(=O)O)C(C)C)C[C@@H]2c2cccc(F)c2)CC1` displayed a clearance in “in vivo [1]” of 7.6 mL/min/kg. Besides, the IC90 in the data set with HeLa [2] is above 300 nM; in the data set on HeLa [6] it was 11 nM. Further, the IC50 in data set [3] was found to be 1.1 nM. This compound returned a bioavailability in “in vivo [4]” of 7.8%. The same compound showed a half-life in “in vivo [5]” of 0.91 h.

In the case of `CC[C@H](C)[C@H](C(=O)O)N1C[C@H](CN2CCC(c3cc(Cc4ccc(C(C)(C)C)cc4)nn3CC)CC2)[C@@H](c2cccc(F)c2)C1`, the clearance in the data set “in vivo [1]” worked out at 1.6 mL/min/kg. Besides, the IC90 in the data set with HeLa [2] worked out at 11 nM; in the data set on HeLa [6] it was 0.4 nM. Also, the IC50 in data set [3] worked out at 0.3 nM. This compound yielded a bioavailability in “in vivo [4]” of 9.2%. The same compound showed a half-life in “in vivo [5]” of 1.4 h.

In the case of `CCn1nc(Cc2ccc(S(C)(=O)=O)cc2)cc1C1CCN(C[C@H]2CN([C@@H](C(=O)O)C(C)C)C[C@@H]2c2cccc(F)c2)CC1`, in the data set “in vivo [1]”, the clearance was 11 mL/min/kg. Moreover, the concentration for an effect of 90% (IC90) in the data set with HeLa [2] turned out to be 33 nM; in the data set with HeLa [6], 3.7 nM. The concentration for half-maximal inhibition (IC50) in data set [3] is 3.5 nM. In addition, the bioavailability in the data set “in vivo [4]” turned out to be 5.4%. Also, the half-life in “in vivo [5]” was 0.38 h.

The compound `CC[C@H](C)[C@H](C(=O)O)N1C[C@H](CN2CCC(c3cc(Cc4ccc(C(C)C)cc4)nn3CC)CC2)[C@@H](c2cccc(F)c2)C1` showed a clearance in the data set “in vivo [1]” of 3.3 mL/min/kg. Besides, the concentration for an effect of 90% (IC90) in the data set on HeLa [2] was 11 nM; in the data set on HeLa [6], below 0.14 nM. In data set [3], the IC50 was found to be 0.3 nM. Also, the bioavailability in “in vivo [4]” amounted to 19%. In the data set “in vivo [5]”, this compound came in with a half-life of 1.18 h.

In turn, `CCn1nc(Cc2ccc(C(C)(C)C)cc2)cc1C1CCN(C[C@H]2CN([C@@H](C(=O)O)C(C)(C)C)C[C@@H]2c2cccc(F)c2)CC1` gave a clearance in the data set “in vivo [1]” of 1.1 mL/min/kg. In addition, the 90% effect concentration (IC90) in the data set on HeLa [2] was determined as 33 nM; with HeLa [6], 0.4 nM. Moreover, in data set [3], the half-maximal inhibitory concentration (IC50) amounted to 0.4 nM. Further, in the data set “in vivo [4]”, the bioavailability was found to be 77%. Further, the half-life in “in vivo [5]” was 2.5 h.

In the case of `CC[C@@H](C)[C@H](C(=O)O)N1C[C@H](CN2CCC(c3cc(Cc4ccc(OC5CCC5)cc4)nn3CC)CC2)[C@@H](c2cccc(F)c2)C1`, the clearance in “in vivo [1]” is 0.75 mL/min/kg. Besides, the IC90 is 33 nM in the data set with HeLa [2] and below 0.14 nM in the data set on HeLa [6]. Further, the half-inhibitory concentration (IC50) in data set [3] was determined as 0.4 nM. Also, the bioavailability in the data set “in vivo [4]” came to 26%. The same compound gave a half-life in “in vivo [5]” of 2.1 h.

Consider `CC[C@@H](C)[C@H](C(=O)O)N1C[C@H](CN2CCC(c3cc(Cc4ccc(C#N)cc4)nn3CC)CC2)[C@@H](c2cccc(F)c2)C1`, for which the clearance in the data set “in vivo [1]” turned out to be 9.8 mL/min/kg. Besides, the figures for the IC90 in the data set on HeLa [2] and in the data set on HeLa [6] were 33 nM and 0.4 nM, respectively. Moreover, the half-maximal inhibitory concentration (IC50) in data set [3] was determined as 1.3 nM. In addition, in “in vivo [4]”, the bioavailability stood at 3.1%. Besides, the half-life in “in vivo [5]” is 0.74 h.

On to `CCn1nc(Cc2ccc(OC(C)C)cc2)cc1C1CCN(C[C@H]2CN([C@@H](C(=O)O)C(C)(C)C)C[C@@H]2c2cccc(F)c2)CC1`, for which, in “in vivo [1]”, the clearance was 0.98 mL/min/kg. Also, the results for the IC90 in the data set on HeLa [2] and in the data set with HeLa [6] were 11 nM and below 0.14 nM, respectively. Moreover, the IC50 in data set [3] was determined as 0.7 nM. This compound also had a bioavailability in the data set “in vivo [4]” of 49%. The same compound showed a half-life in “in vivo [5]” of 1.4 h.

As for `CC[C@H](C)[C@H](C(=O)O)N1C[C@H](CN2CCC(c3cc(Cc4ccc(OC)c(C#N)c4)nn3CC)CC2)[C@@H](c2cccc(F)c2)C1`, the figures for the IC90 in the data set on HeLa [2] and in the data set on HeLa [6] were 33 nM and below 0.14 nM, respectively. In data set [3], the IC50 amounted to 0.5 nM.

`CCCOc1ccc(Cc2cc(C3CCN(C[C@H]4CN([C@@H](C(=O)O)[C@H](C)CC)C[C@@H]4c4cccc(F)c4)CC3)n(CC)n2)cc1`: the 90% effect concentration (IC90) in the data set on HeLa [2] stood at 300 nM; in the data set with HeLa [6], 1.2 nM. Besides, in data set [3], the IC50 worked out at 1.2 nM.

Take `CCn1nc(Cc2ccc(Oc3ccccc3)cc2)cc1C1CCN(C[C@H]2CN([C@@H](C(=O)O)C(C)C)C[C@@H]2c2cccc(F)c2)CC1`: the IC90 is above 300 nM in the data set on HeLa [2] and 11 nM in the data set with HeLa [6]. For the same compound, in data set [3], the IC50 came to 0.6 nM.

On to `CC[C@@H](C)[C@H](C(=O)O)N1C[C@H](CN2CCC(c3cc(Cc4ccc(OCC(F)(F)F)cc4)nn3CC)CC2)[C@@H](c2cccc(F)c2)C1`, for which the figures for the IC90 in the data set with HeLa [2] and in the data set on HeLa [6] were 100 nM and 3.7 nM, respectively. For the same compound, the IC50 in data set [3] was determined as 0.5 nM.

Take `CCn1nc(Cc2ccc(OC)cc2)cc1C1CCN(C[C@H]2CN([C@@H](C(=O)O)C(C)C)C[C@@H]2c2cccc(F)c2)CC1`: the IC90 was 100 nM with HeLa [2] and 0.4 nM with HeLa [6]. For the same compound, the 50% inhibitory concentration (IC50) in data set [3] is 1.3 nM.

Turning to `CC[C@H](C)[C@H](C(=O)O)N1C[C@H](CN2CCC(c3cc(Cc4ccc5ccccc5c4)nn3CC)CC2)[C@@H](c2cccc(F)c2)C1`, the concentration for an effect of 90% (IC90) in the data set with HeLa [2] was 300 nM; in the data set with HeLa [6] it was below 0.14 nM. Also, the IC50 in data set [3] was found to be 0.3 nM.

For the compound `CCn1nc(Cc2ccccc2F)cc1C1CCN(C[C@H]2CN([C@@H](C(=O)O)C3CCCCC3)C[C@@H]2c2cccc(F)c2)CC1`, the IC90 with HeLa [2] was 33 nM; in the data set on HeLa [6], below 0.14 nM. Moreover, the concentration for half-maximal inhibition (IC50) in data set [3] was 0.5 nM.

As to `CCn1nc(Cc2ccc(OC(F)(F)F)cc2)cc1C1CCN(C[C@H]2CN([C@@H](C(=O)O)C(C)C)C[C@@H]2c2cccc(F)c2)CC1`, the IC90 in the data set with HeLa [2] is 300 nM; with HeLa [6], 3.7 nM. The concentration for half-maximal inhibition (IC50) in data set [3] stood at 0.8 nM.

Take `CC[C@H](C)[C@H](C(=O)O)N1C[C@H](CN2CCC(c3cc(Cc4ccc5c(c4)OCO5)nn3CC)CC2)[C@@H](c2cccc(F)c2)C1`: the values for the concentration for an effect of 90% (IC90) in the data set with HeLa [2] and with HeLa [6] were 100 nM and below 0.14 nM, respectively. Moreover, in data set [3], the half-maximal inhibitory concentration (IC50) was 0.5 nM.

As for `CC[C@@H](C)[C@H](C(=O)O)N1C[C@H](CN2CCC(c3cc(Cc4cccc5ccccc45)nn3CC)CC2)[C@@H](c2cccc(F)c2)C1`, the IC90 with HeLa [2] is 33 nM; in the data set with HeLa [6], below 0.14 nM. For the same compound, the IC50 in data set [3] was 0.2 nM.

Consider `CCn1nc(Cc2ccc(OC(F)F)cc2)cc1C1CCN(C[C@H]2CN([C@@H](C(=O)O)C(C)C)C[C@@H]2c2cccc(F)c2)CC1`, for which the values for the IC90 in the data set with HeLa [2] and in the data set on HeLa [6] were 100 nM and below 0.14 nM, respectively. In data set [3], the IC50 worked out at 0.5 nM.

Take `CCOc1ccc(Cc2cc(C3CCN(C[C@H]4CN([C@@H](C(=O)O)C(C)(C)C)C[C@@H]4c4cccc(F)c4)CC3)n(CC)n2)cc1F`: the 90% effect concentration (IC90) in the data set with HeLa [2] was 11 nM; with HeLa [6] it was below 0.14 nM. For the same compound, the concentration for half-maximal inhibition (IC50) in data set [3] worked out at 0.7 nM.

Consider `CCCOc1ccc(Cc2cc(C3CCN(C[C@H]4CN([C@@H](C(=O)O)[C@@H](C)CC)C[C@@H]4c4cccc(F)c4)CC3)n(CC)n2)cc1`, for which the IC90 in the data set on HeLa [2] is 100 nM; in the data set with HeLa [6], below 0.14 nM. Also, in data set [3], the IC50 was determined as 1.1 nM.

On to `CCCOc1ccc(Cc2cc(C3CCN(C[C@H]4CN([C@@H](C(=O)O)C(C)C)C[C@@H]4c4cccc(F)c4)CC3)n(CC)n2)cc1`, for which the concentration for an effect of 90% (IC90) with HeLa [2] was above 300 nM; in the data set on HeLa [6], 3.7 nM. For the same compound, the IC50 in data set [3] is 0.8 nM.

For the compound `CCOc1ccc(Cc2cc(C3CCN(C[C@H]4CN([C@@H](C(=O)O)C(C)C)C[C@@H]4c4cccc(F)c4)CC3)n(CC)n2)cc1`, the values for the concentration for an effect of 90% (IC90) with HeLa [2] and in the data set with HeLa [6] were 300 nM and 0.4 nM, respectively. In addition, in data set [3], the concentration for half-maximal inhibition (IC50) is 1 nM.

For `CCn1nc(Cc2ccc(O)cc2)cc1C1CCN(C[C@H]2CN([C@@H](C(=O)O)C3CCCCC3)C[C@@H]2c2cccc(F)c2)CC1`, the values for the IC90 with HeLa [2] and with HeLa [6] were 33 nM and 11 nM, respectively. Further, the IC50 in data set [3] came out at 0.5 nM.

The clearance is the rate of elimination divided by the concentration. What is called IC90 is the point of the concentration-response curve where the effect stands at 90%. In general, IC50 refers to the midpoint of a concentration-inhibition curve. For orientation: bioavailability means the share of a dose that reaches the circulation, judged against a reference dose that is usually intravenous. Usually half-life stands for the time needed for the level to fall by half in the phase considered. Low values mean fast loss, high ones slow loss.
